# Key:
# [1] = tested on: Pseudomonas aeruginosa; assay: Antimicrobial activity against Pseudomonas aeruginosa by CLSI method; format: functional
# [2] = tested on: Homo sapiens; assay: Intercompartmental clearance in patient with gram-negative bacterial infection at […], iv; format: ADME, organism-based; parameters: route intravenous; conditions: in vivo
# Method in brief: (§1)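 Critically ill ICU patients (n=18) received CMS 3 MU (240 mg) in 100 ml saline as a 15-min IV infusion every 8 h, reduced to 160 mg q8h if creatinine clearance was <50 ml/min. Venous plasma was taken predose and 15–465 min after the first and fourth infusions, then chilled and stored at −70°C. Colistin was measured by LC-MS/MS, and CMS after acid hydrolysis. Parameters came from NONMEM population modelling.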
# [3] = Cmax in patient with gram-negative bacterial infection at […], iv after 15 mins; format: ADME, organism-based; parameters: route intravenous; conditions: human, in vivo; method in brief: as §1
# [4] = (§2) Half life in central compartment of patient with gram-negative bacterial infection at […], iv; format: ADME, organism-based; parameters: route intravenous; conditions: human, in vivo; method in brief: as §1
# [5] = (§3) Half life in peripheral compartment of patient with gram-negative bacterial infection at […], iv; format: ADME, organism-based; parameters: route intravenous; conditions: human, in vivo; method in brief: as §1
# [6] = Drug concentration at steady state in patient with gram-negative bacterial infection at […], iv after 7 hrs; format: ADME, organism-based; parameters: route intravenous; conditions: human, in vivo, read-out: Css; method in brief: as §1
# [7] = Volume of distribution of central compartment in patient with gram-negative bacterial infection at […], iv; format: ADME, organism-based; parameters: route intravenous; conditions: human, in vivo; method in brief: as §1
# [8] = tested on: Acinetobacter baumannii; assay: Antimicrobial activity against Acinetobacter baumannii by CLSI method; format: functional
# [9] = tested on: Pseudomonas aeruginosa; assay: Antimicrobial activity against Pseudomonas aeruginosa by EUCAST method; format: functional
# [10] = tested on: Acinetobacter baumannii; assay: Antimicrobial activity against Acinetobacter baumannii by EUCAST method; format: functional
# [11] = Clearance in patient with gram-negative bacterial infection at […], iv; format: ADME, organism-based; parameters: route intravenous; conditions: human, in vivo; method in brief: as §1
# [12] = tested on: Homo sapiens; assay: Clearance of formed compound in patient with gram-negative bacterial infection at […], iv; format: ADME, organism-based; parameters: route intravenous; conditions: in vivo; method in brief: as §1
# [13] = tested on: Homo sapiens; assay: as §2; format: ADME, organism-based; parameters: route intravenous; conditions: in vivo; method in brief: as §1
# [14] = tested on: Homo sapiens; assay: Half life in patient with gram-negative bacterial infection at […], iv; format: ADME, organism-based; parameters: route intravenous; conditions: in vivo; method in brief: as §1
# [15] = tested on: Homo sapiens; assay: as §3; format: ADME, organism-based; parameters: route intravenous; conditions: in vivo; method in brief: as §1
# [16] = tested on: Homo sapiens; assay: Volume of distribution of formed compound in patient with gram-negative bacterial infection at […], iv; format: ADME, organism-based; parameters: route intravenous; conditions: in vivo; method in brief: as §1
MIC [1] [µg/mL],CL [2] [L/h],Cmax [3] [ng/mL],half-life [4] [min],half-life [5] [h],concentration at 7 h [6] [ng/mL],Vd [7] [L],MIC [8] [µg/mL],MIC [9] [µg/mL],MIC [10] [µg/mL],clearance [11] [mL/min],CL [12] [L/h],t1/2 [13] [h],t1/2 [14] [h],t1/2 [15] [h],Vd [16] [L],Compound
≤ 2,133,2930,2.76,2.3,2300,13.5,≤ 2,≤ 2,≤ 2,228,,,,,,CCC(C)CCCCC(=O)N[C@@H](CCNCS(=O)(=O)O)C(=O)N[C@H](C(=O)N[C@@H](CCNCS(=O)(=O)O)C(=O)N[C@H]1CCNC(=O)[C@H]([C@@H](C)O)NC(=O)[C@H](CCNCS(=O)(=O)O)NC(=O)[C@H](CCNCS(=O)(=O)O)NC(=O)[C@H](CC(C)C)NC(=O)[C@@H](CC(C)C)NC(=O)[C@H](CCNCS(=O)(=O)O)NC1=O)[C@@H](C)O.CS(=O)(=O)O (stereo partly specified) [COLISTIN METHYLSULPHATE]
,,,,,,,,,,,9.09,14.4,7.1,14.4,189,COLISTIN

# — ChEMBL document CHEMBL1649525, “Population pharmacokinetic analysis of colistin methanesulfonate and colistin after intravenous administration in critically ill patients with infections caused by gram-negative bacteria” (Antimicrob Agents Chemother, 2009)
